The test system of assay [1] is HL-60. In words: Induction of apoptosis in human HL60 cells assessed as late apoptotic cells at 1 uM after 6 hrs using Annexin-V-FITC/propidium iodide staining by flow cytometry (reference value: 1%). It is filed as functional. The procedure, abridged:
(§1)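 HL-60 cells (1 × 10^6/ml) treated 6 h at varied concentrations; camptothecin 4 μM 6 h positive control. AnnexinV-FITC and propidium iodide staining per kit; FL-1 versus FL-2 flow cytometry with quadrant statistics for apoptotic and necrotic populations; representative of three experiments.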

Assay [2] deals with HL-60. In words: Induction of apoptosis in human HL60 cells assessed as smoothening of cell surface and blebbing of plasma membrane at 0.5 uM after 9 hrs by scanning electron microscopy. It is filed as functional, cell-based. The gist of the method: (§2)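 HL-60 seeded 2 × 10^5/ml in medium with 10% FCS, treated at 0.5 and 2 μM (DMSO stock; vehicle-only controls) for 9 h at 37 °C. Fixed 2.5% glutaraldehyde in 0.1 M phosphate pH 7.2 at 4 °C 1 h, post-fixed 1% OsO4 1 h, acetone-dehydrated, critical-point dried, gold-coated; surface ultrastructure by scanning electron microscopy.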

For assay [3], the system named is HL-60. The assay can be described thus: Induction of apoptosis in human HL60 cells assessed as early apoptotic cells at 4 uM after 6 hrs using Annexin-V-FITC/propidium iodide staining by flow cytometry (reference value: 6%). It is filed as functional. The procedure, abridged: as §1
Another assay concerns HeLa. The assay can be described thus: Cytotoxicity against human HeLa cells after 48 hrs by MTT assay. Type of assay: functional, cell-based. The procedure, abridged: (§3)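 HL-60 (2 × 10^4/200 μl) or HeLa (1 × 10^4/200 μl) in RPMI-1640/MEM, 10% FCS, 37 °C, 5% CO2; treated 0.1–50 μM for 48 h, DMSO vehicle <0.2%. MTT added final 3 h; formazan dissolved in DMSO, OD 570 nm (reference 620 nm). IC50 as 50% viability versus untreated control; three experiments, CV <10%.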
For orientation: Tetrazolium assays rely on reduction of a dye to a coloured formazan, in cell work by metabolically active cells.

In assay [4] the test system is HL-60. The assay can be described thus: Induction of apoptosis in human HL60 cells assessed as increase in scattered apoptotic bodies formation at 0.5 uM after 9 hrs using Hoechst 33258 staining by fluorescence microscopy. Type of assay: functional, cell-based. The gist of the method: (§4)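 HL-60 cells (2 × 10^6/3 ml) treated 9 h, washed twice in PBS, fixed and stained with Hoechst 33258; nuclear morphology and apoptotic bodies examined by inverted fluorescence microscopy.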

In assay [5] the test system is HL-60. In words: Induction of apoptosis in human HL60 cells assessed as early apoptotic cells at 0.3 uM after 6 hrs using Annexin-V-FITC/propidium iodide staining by flow cytometry (reference value: 6%). Type of assay: functional. The gist of the method:
as §1
In general terms: Flow cytometry measures light scatter and fluorescence of single cells or particles in a stream.

Assay [6] deals with HL-60. The assay can be described thus: Induction of apoptosis in human HL60 cells assessed as early apoptotic cells at 1 uM after 6 hrs using Annexin-V-FITC/propidium iodide staining by flow cytometry (reference value: 6%). It is filed as functional. The procedure, abridged: as §1
For assay [7], the system named is HL-60. In words: Induction of apoptosis in human HL60 cells assessed as apoptotic cells at 2 uM after 9 hrs by scanning electron microscopy. It is filed as functional, cell-based. The procedure, abridged: as §2
The subject of assay [8] is HL-60. In words: Induction of apoptosis in human HL60 cells assessed as late apoptotic cells at 2 uM after 6 hrs using Annexin-V-FITC/propidium iodide staining by flow cytometry (reference value: 1%). Type of assay: functional. The gist of the method:
as §1

In assay [9] the test system is HL-60. In words: Induction of apoptosis in human HL60 cells assessed as cell shrinkage and apoptotic body formation at 0.5 uM after 9 hrs by scanning electron microscopy. It is filed as functional, cell-based. The gist of the method:
as §2

In assay [10] the test system is HL-60. In words: Induction of apoptosis in human HL60 cells assessed as loss of cell cytoplasmic volume at 2 uM after 9 hrs by scanning electron microscopy. Type of assay: functional, cell-based. The procedure, abridged: as §2
Assay [11] concerns HL-60. In words: Cell cycle arrest in human HL60 cells assessed as accumulation at sub-G1 phase at 4 uM after 18 hrs by flow cytometry relative to control. It is filed as functional. The procedure, abridged: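 HL-60 cells at 1 × 10^6/ml exposed 18 h; camptothecin 4 μM for 6 h as positive control. Cells pelleted 160 × g 5 min, PBS-washed, fixed in cold 70% alcohol overnight at −20 °C, RNase (400 μg/ml) digested, PI-stained; flow cytometry, hypo-diploid (<2n DNA) sub-G0/G1 fraction scored as apoptotic.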

Assay [12] has as its system HL-60. In words: Cytotoxicity against human HL60 cells after 48 hrs by MTT assay. Type of assay: functional, cell-based. The conditions noted are these: HL-60, 48 h. The gist of the method:
as §3

The subject of assay [13] is HL-60. In words: Induction of apoptosis in human HL60 cells assessed as late apoptotic cells at 4 uM after 6 hrs using Annexin-V-FITC/propidium iodide staining by flow cytometry (reference value: 1%). Type of assay: functional. The gist of the method:
as §1

The test system of assay [14] is HL-60. The assay can be described thus: Induction of apoptosis in human HL60 cells assessed as late apoptotic cells at 0.3 uM after 6 hrs using Annexin-V-FITC/propidium iodide staining by flow cytometry (reference value: 1%). It is filed as functional. The procedure, abridged: as §1
Assay [15] deals with HL-60. The assay can be described thus: Induction of apoptosis in human HL60 cells assessed as nuclear condensation and blebbing at 0.5 to 2 uM after 9 hrs Hoechst 33258 staining by fluorescence microscopy. It is filed as functional, cell-based. The procedure, abridged:
as §4

Assay [16] concerns HL-60. The assay can be described thus: Induction of apoptosis in human HL60 cells assessed as early apoptotic cells at 2 uM after 6 hrs using Annexin-V-FITC/propidium iodide staining by flow cytometry (reference value: 6%). It is filed as functional. The procedure, abridged:
as §1

In assay [17] the test system is HL-60. In words: Induction of apoptosis in human HL60 cells assessed as DNA ladder formation at 4 uM after 9 hrs by agarose gel electrophoresis. Type of assay: functional, cell-based.
Assay [18] has as its system HL-60. In words: Cell cycle arrest in human HL60 cells assessed as accumulation at sub-G1 phase at 4 uM after 18 hrs by flow cytometry relative to control.

Molecules are shown by their SMILES. Active and inactive are the calls of the source. The calls are words filed in the database; no cut-off is given here.

As a reminder, the IC50 is the concentration that gives 50% inhibition. As to `CCCCOC(=O)[C@@]1(C)C(=O)C(C#N)=C[C@]2(C)[C@H]3CC=C4[C@@H]5[C@@H](C)[C@H](C)CC[C@]5(C)CC[C@@]4(C)[C@]3(C)CC[C@@H]12`, the Activity in the assay with HL-60 [1] is recorded as 1%; in the assay with HL-60 [3] it was 12%; with HL-60 [5], 9%; in the assay with HL-60 [6], 10%; in the assay on HL-60 [8] it was 2%; with HL-60 [11] it was 76%. In addition, the Activity came out at 1% with HL-60 [13], 2% in the assay on HL-60 [14] and 11% with HL-60 [16]. For the same compound, the outcome in the assay on HL-60 [2], in the assay on HL-60 [4], in the assay with HL-60 [7], with HL-60 [9], in the assay on HL-60 [10] and in the assay with HL-60 [15] was Active. Moreover, the 50% inhibitory concentration (IC50) worked out at 7.9 µM with HeLa and 0.42 µM in the assay with HL-60 [12].

Consider `CC[C@@]1(O)C(=O)OCc2c1cc1n(c2=O)Cc2cc3ccccc3nc2-1` [CAMPTOTHECIN], for which the outcome in the assay with HL-60 [17] was Active. Moreover, the Activity in the assay with HL-60 [18] was found to be 96%; in the assay with HL-60 [3], 35%; in the assay on HL-60 [13] it was 4%.

These data come from ChEMBL document CHEMBL1759852, “A comparative study of proapoptotic potential of cyano analogues of boswellic acid and 11-keto-boswellic acid” (Eur J Med Chem, 2011).
